{"source": "ChEMBL document CHEMBL1671747", "about": "“Efficacy and safety of intravenous peramivir for treatment of seasonal influenza virus infection” (Antimicrob Agents Chemother, 2010)", "key": {"Homo sapiens [1]": {"test_system": "Homo sapiens", "assay": "Toxicity in human patient infected with Influenza virus assessed as beta-N-Acetyl-D-glucosaminidase at 600 mg, iv", "assay_type": "organism-based", "conditions": "in vivo", "outline": "(§1)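 One IV dose of 300 or 600 mg or placebo was given to adults with influenza. Blood (hematology, biochemistry) and urine (including NAG, β2- and α1-microglobulin, protein) were sampled at baseline, day 3 and day 14 by blinded technicians. Adverse-event incidence versus placebo was compared by Fisher's exact test.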"}, "Homo sapiens [2]": {"test_system": "Homo sapiens", "assay": "Toxicity in human patient infected with Influenza virus assessed as urine containing albumine at 600 mg, iv", "assay_type": "organism-based", "conditions": "in vivo", "outline": "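Subjects received a single intravenous peramivir dose (300 or 600 mg) or placebo, infused over a median of 0.63 h. Urinalysis covered protein, albumin and sediment, among other analytes. Urine was collected at baseline and on days 3 and 14 and tested by blinded technicians. Incidence in the safety population (n = 298 treated) was compared with placebo by Fisher's exact test.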"}, "Homo sapiens [3]": {"test_system": "Homo sapiens", "assay": "Toxicity in human patient infected with Influenza virus assessed as decrease in total Protein at 600 mg, iv", "assay_type": "organism-based", "conditions": "in vivo", "outline": "as §1"}, "Homo sapiens [4]": {"test_system": "Homo sapiens", "assay": "Toxicity in human patient infected with Influenza virus assessed as lymphocyte morphology abnormal at 600 mg, iv", "assay_type": "organism-based", "conditions": "in vivo", "outline": "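Adults with seasonal influenza received one intravenous infusion of peramivir (300 or 600 mg) or matching placebo; the median infusion lasted 0.63 h. Blood for haematology, including the white-cell differential, was taken at baseline and on days 3 and 14. Tests were run by blinded technicians. Adverse-event incidence in the 298-subject safety population was compared with placebo by Fisher's exact test.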"}, "Homo sapiens [5]": {"test_system": "Homo sapiens", "assay": "Toxicity in human patient infected with Influenza virus assessed as nasopharyngitis at 600 mg, iv", "assay_type": "organism-based", "conditions": "in vivo", "outline": "(§2)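 In this randomized trial, subjects received a single intravenous infusion of peramivir (300 mg or 600 mg) or matching placebo; the median infusion lasted 0.63 h. Subjects were followed at visits on days 1, 2 (optional), 3, 5, 9 and 14. Adverse-event incidences across the 298 treated subjects were compared with placebo using Fisher's exact test.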"}, "Homo sapiens [6]": {"test_system": "Homo sapiens", "assay": "Toxicity in human patient infected with Influenza virus assessed as increase in blood phosphate at 600 mg, iv", "assay_type": "organism-based", "conditions": "in vivo", "outline": "as §1"}, "Influenza A virus [7]": {"test_system": "Influenza A virus", "assay": "Antiviral activity against Influenza A virus H3N2 infected in human patient assessed as alleviation time of symptoms at 300 mg, iv (reference value: 81 hrs)", "assay_type": "functional"}, "Influenza A virus [8]": {"test_system": "Influenza A virus", "assay": "Antiviral activity against Influenza A virus H3N2 infected in human patient assessed as alleviation time of symptoms at 600 mg, iv (reference value: 81 hrs)", "assay_type": "functional"}, "[9]": {"test_system": "unidentified influenza virus", "assay": "Antiviral activity against Influenza virus infected in human patient assessed as reduction in fever at 300 mg, iv after 24 hrs", "assay_type": "functional, organism-based", "outline": "(§3)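 A single IV dose of 300 or 600 mg or placebo was given to adults with seasonal influenza. The outcome was the proportion of subjects with postbaseline normal temperature (<37.0°C). Groups were compared by Mantel-Haenszel test stratified for smoking and baseline composite symptom score.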"}, "[10]": {"test_system": "unidentified influenza virus", "assay": "Antiviral activity against Influenza virus infected in human patient assessed as reduction in fever at 600 mg, iv after 24 hrs", "assay_type": "functional, organism-based", "outline": "as §3"}, "Influenza A virus [11]": {"test_system": "Influenza A virus", "assay": "Antiviral activity against influenza A virus H1N1 infected in MDCK cells assessed as inhibition of neuraminidase activity by fluorimetric assay", "assay_type": "functional, organism-based", "outline": "(§4)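 Viruses were isolated from baseline patient swabs on MDCK cells. Neuraminidase inhibition was measured by a standard fluorometric assay. IC50 came from plotting percent inhibition of neuraminidase activity against inhibitor concentration, reported as mean ± SD of three independent experiments.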"}, "Influenza A virus [12]": {"test_system": "Influenza A virus", "assay": "Antiviral activity against influenza A virus H3N2 infected in MDCK cells assessed as inhibition of neuraminidase activity by fluorimetric assay", "assay_type": "functional, organism-based", "outline": "as §4"}, "Influenza A virus [13]": {"test_system": "Influenza A virus", "assay": "Antiviral activity against influenza A virus infected in MDCK cells assessed as inhibition of neuraminidase activity by fluorimetric assay", "assay_type": "functional, organism-based", "outline": "as §4"}, "Influenza B virus": {"test_system": "Influenza B virus", "assay": "Antiviral activity against influenza B virus infected in MDCK cells assessed as inhibition of neuraminidase activity by fluorimetric assay", "assay_type": "functional, organism-based", "outline": "as §4"}, "Influenza A virus [14]": {"test_system": "Influenza A virus", "assay": "Antiviral activity against Influenza A virus H1N1 infected in human patient assessed as alleviation time of symptoms at 300 mg, iv (reference value: 81.4 hrs)", "assay_type": "functional"}, "Influenza A virus [15]": {"test_system": "Influenza A virus", "assay": "Antiviral activity against Influenza A virus H1N1 infected in human patient assessed as alleviation time of symptoms at 600 mg, iv (reference value: 81.4 hrs)", "assay_type": "functional"}, "[16]": {"test_system": "unidentified influenza virus", "assay": "Antiviral activity against Influenza virus infected in human patient assessed as resumption time of usual activities at 300 mg, iv", "assay_type": "functional"}, "Homo sapiens [17]": {"test_system": "Homo sapiens", "assay": "Toxicity in human patient infected with Influenza virus assessed as occurrence of bronchitis at 300 mg, iv", "assay_type": "organism-based", "conditions": "in vivo", "outline": "as §2"}, "Homo sapiens [18]": {"test_system": "Homo sapiens", "assay": "Toxicity in human patient infected with Influenza virus assessed as occurrence of otitis at 600 mg, iv", "assay_type": "organism-based", "conditions": "in vivo", "outline": "as §2"}, "[19]": {"test_system": "unidentified influenza virus", "assay": "Antiviral activity against Influenza virus infected in human patient assessed as decrease in virus-positive patients at 300 mg, iv on day 3", "assay_type": "functional", "outline": "(§5)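 Nasal and throat swabs were taken at baseline and on days 2, 3, 5 and 9, held in 2 ml transport medium, and titrated on MDCK cells in triplicate: 10-fold dilutions, 3 μg/ml trypsin, 1 h adsorption, washes, then 3 days at 37°C. CPE gave TCID50/ml by Spearman-Karber; positive meant ≥1.1 log10 TCID50/ml. Proportions were compared by Mantel-Haenszel test stratified for smoking and baseline score.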"}, "[20]": {"test_system": "unidentified influenza virus", "assay": "Antiviral activity against Influenza virus infected in human patient assessed as decrease in virus-positive patients at 600 mg, iv on day 3", "assay_type": "functional", "outline": "as §5"}, "[21]": {"test_system": "unidentified influenza virus", "assay": "Antiviral activity against Influenza virus infected in human patient assessed as decrease in virus-positive patients at 300 mg, iv on day 9", "assay_type": "functional", "outline": "as §5"}, "[22]": {"test_system": "unidentified influenza virus", "assay": "Antiviral activity against Influenza virus infected in human patient assessed as decrease in virus-positive patients at 600 mg, iv on day 9", "assay_type": "functional", "outline": "as §5"}, "Homo sapiens [23]": {"test_system": "Homo sapiens", "assay": "Toxicity in human patient infected with Influenza virus assessed as occurrence of diarrhea at 300 mg, iv", "assay_type": "organism-based", "conditions": "in vivo", "outline": "as §2"}, "Homo sapiens [24]": {"test_system": "Homo sapiens", "assay": "Toxicity in human patient infected with Influenza virus assessed as occurrence of diarrhea at 600 mg, iv", "assay_type": "organism-based", "conditions": "in vivo", "outline": "as §2"}, "Homo sapiens [25]": {"test_system": "Homo sapiens", "assay": "Toxicity in human patient infected with Influenza virus assessed as occurrence of nausea at 300 mg, iv", "assay_type": "organism-based", "conditions": "in vivo", "outline": "as §2"}, "Homo sapiens [26]": {"test_system": "Homo sapiens", "assay": "Toxicity in human patient infected with Influenza virus assessed as occurrence of nausea at 600 mg, iv", "assay_type": "organism-based", "conditions": "in vivo", "outline": "as §2"}, "Homo sapiens [27]": {"test_system": "Homo sapiens", "assay": "Toxicity in human patient infected with Influenza virus assessed as prolongation of electrocardiogram QT interval at 300 mg, iv", "assay_type": "organism-based", "conditions": "in vivo"}, "Homo sapiens [28]": {"test_system": "Homo sapiens", "assay": "Toxicity in human patient infected with Influenza virus assessed as increase in blood glucose level at 600 mg, iv", "assay_type": "organism-based", "conditions": "in vivo", "outline": "as §1"}, "Homo sapiens [29]": {"test_system": "Homo sapiens", "assay": "Toxicity in human patient infected with Influenza virus assessed as increase in blood creatinine level at 600 mg, iv", "assay_type": "organism-based", "conditions": "in vivo", "outline": "as §1"}, "Plasma [30]": {"test_system": "Plasma", "assay": "Plasma concentration in human at 300 mg, iv", "assay_type": "ADME", "outline": "(§6)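 Subjects received a single IV infusion of 300 or 600 mg (mean 5.0 or 10.0 mg/kg; median infusion 0.63 h). Plasma was sampled just before the infusion ended, and on days 2 and 3. Samples were deproteinized and run on C18 LC/MS-MS. Values are medians at end of infusion, 18–24 h and 36–48 h after infusion.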"}, "Plasma [31]": {"test_system": "Plasma", "assay": "Plasma concentration in human at 600 mg, iv", "assay_type": "ADME", "outline": "as §6"}, "Plasma [32]": {"test_system": "Plasma", "assay": "Plasma concentration in human at 300 mg, iv after 18 to 24 hrs", "assay_type": "ADME, organism-based", "conditions": "in vivo", "outline": "as §6"}, "Plasma [33]": {"test_system": "Plasma", "assay": "Plasma concentration in human at 600 mg, iv after 18 to 24 hrs", "assay_type": "ADME, organism-based", "conditions": "in vivo", "outline": "as §6"}, "Plasma [34]": {"test_system": "Plasma", "assay": "Plasma concentration in human at 300 mg, iv after 36 to 48 hrs", "assay_type": "ADME, organism-based", "conditions": "in vivo", "outline": "as §6"}}, "note": "Activity calls are given as the source filed them. The rule behind the calls is not given here.", "data": [{"smiles": "CCC(CC)[C@H](NC(C)=O)[C@@H]1[C@H](O)[C@@H](C(=O)O)C[C@H]1NC(=N)N", "note": "[PERAMIVIR ANHYDROUS]", "values": [{"measurement": "Activity", "setting": "Homo sapiens [1]", "value": "Toxic"}, {"measurement": "Activity", "setting": "Homo sapiens [2]", "value": "Toxic"}, {"measurement": "Activity", "setting": "Homo sapiens [3]", "value": "Toxic"}, {"measurement": "Activity", "setting": "Homo sapiens [4]", "value": "Toxic"}, {"measurement": "Activity", "setting": "Homo sapiens [5]", "value": "Toxic"}, {"measurement": "Activity", "setting": "Homo sapiens [6]", "value": "Toxic"}, {"measurement": "Time", "setting": "Influenza A virus [7]", "value": 76.1, "unit": "h"}, {"measurement": "Time", "setting": "Influenza A virus [8]", "value": 50.5, "unit": "h"}, {"measurement": "Activity", "setting": "[9]", "value": "Active"}, {"measurement": "Activity", "setting": "[10]", "value": "Active"}, {"measurement": "IC50", "setting": "Influenza A virus [11]", "value": 9.43, "unit": "nM"}, {"measurement": "IC50", "setting": "Influenza A virus [12]", "value": 3.51, "unit": "nM"}, {"measurement": "IC50", "setting": "Influenza A virus [13]", "value": 1.72, "unit": "nM"}, {"measurement": "IC50", "setting": "Influenza B virus", "value": 3, "unit": "nM"}, {"measurement": "Time", "setting": "Influenza A virus [14]", "value": 52.5, "unit": "h"}, {"measurement": "Time", "setting": "Influenza A virus [15]", "value": 62.6, "unit": "h"}, {"measurement": "Time", "setting": "[16]", "value": 125.6, "unit": "h"}, {"measurement": "Activity", "setting": "Homo sapiens [17]", "value": 3, "unit": "%"}, {"measurement": "Activity", "setting": "Homo sapiens [18]", "value": 1, "unit": "%"}, {"measurement": "inhibition (INH)", "setting": "[19]", "value": 36.8, "unit": "%"}, {"measurement": "inhibition (INH)", "setting": "[20]", "value": 25.8, "unit": "%"}, {"measurement": "inhibition (INH)", "setting": "[21]", "value": 0, "unit": "%"}, {"measurement": "inhibition (INH)", "setting": "[22]", "value": 1.1, "unit": "%"}, {"measurement": "Activity", "setting": "Homo sapiens [23]", "value": 14.1, "unit": "%"}, {"measurement": "Activity", "setting": "Homo sapiens [24]", "value": 15.2, "unit": "%"}, {"measurement": "Activity", "setting": "Homo sapiens [25]", "value": 3, "unit": "%"}, {"measurement": "Activity", "setting": "Homo sapiens [26]", "value": 6.1, "unit": "%"}, {"measurement": "Activity", "setting": "Homo sapiens [27]", "value": 2, "unit": "%"}, {"measurement": "Activity", "setting": "Homo sapiens [28]", "value": "Toxic"}, {"measurement": "Activity", "setting": "Homo sapiens [29]", "value": "Toxic"}, {"measurement": "Cp", "setting": "Plasma [30]", "value": 18100, "unit": "ng/mL"}, {"measurement": "Cp", "setting": "Plasma [31]", "value": 36300, "unit": "ng/mL"}, {"measurement": "Cp", "setting": "Plasma [32]", "value": 14.8, "unit": "ng/mL"}, {"measurement": "Cp", "setting": "Plasma [33]", "value": 32.8, "unit": "ng/mL"}, {"measurement": "Cp", "setting": "Plasma [34]", "value": 5.01, "unit": "ng/mL"}]}]}
